pEC50, pIC50: −log10 of the molar value.
Experiments:
Prothrombin = Prothrombin (Homo sapiens, UniProt P00734); assay: Inhibition of human thrombin
Cathepsin S = Cathepsin S (Homo sapiens, UniProt P25774); assay: Inhibition of human cathepsin S
Plasminogen = Plasminogen (Homo sapiens, UniProt P00747); assay: Inhibition of human plasmin
[1] = biological target: T1, Neutrophil elastase (Homo sapiens) (UniProt P08246); assay: (§1) Inhibition of human neutrophil elastase
T1 sequence (whole entry): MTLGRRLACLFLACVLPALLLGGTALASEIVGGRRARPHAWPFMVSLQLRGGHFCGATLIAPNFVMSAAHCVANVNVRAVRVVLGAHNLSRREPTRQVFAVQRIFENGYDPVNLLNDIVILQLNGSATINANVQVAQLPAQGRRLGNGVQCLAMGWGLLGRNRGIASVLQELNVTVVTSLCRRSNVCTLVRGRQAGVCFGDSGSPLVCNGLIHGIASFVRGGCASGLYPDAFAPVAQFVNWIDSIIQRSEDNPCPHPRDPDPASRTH

Neutrophil elastase = biological target: T2, Neutrophil elastase (Homo sapiens, UniProt P08246); assay: as §1
T2 sequence (P08246 whole entry): T1 sequence (whole entry)

Hepatitis C virus [2] = assay: Ratio of EC90 for Hepatitis C virus genotype 1b NS3/4A protease D168A mutant to EC90 Hepatitis C virus genotype 1b wild type NS3/4A protease; parameters: species or system Hepatitis C virus subtype 1b
In short: (§2)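 Genotype 1b NS3 protease enzyme panel: wild type plus resistance mutants A156T, R155K, D168V, V36M, A156S, V170A and D168A. […] Resistance is expressed as the fold increase of each mutant's value over the wild-type value.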

Hepatitis C virus [3] = assay: Ratio of EC50 for Hepatitis C virus genotype 1b NS3/4A protease D168A mutant to EC50 Hepatitis C virus genotype 1b wild type NS3/4A protease; parameters: species or system Hepatitis C virus subtype 1b; in short: as §2
Hepatitis C virus [4] = assay: Ratio of EC90 for Hepatitis C virus genotype 1b NS3/4A protease V170A mutant to EC90 Hepatitis C virus genotype 1b wild type NS3/4A protease; parameters: species or system Hepatitis C virus subtype 1b; in short: as §2
Hepatitis C virus [5] = assay: Inhibition of Hepatitis C virus genotype 1b NS3/4A protease V170A mutant; parameters: species or system Hepatitis C virus subtype 1b
In short: (§3)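 Panel of genotype 1b NS3 protease enzymes (wild type and mutants). IC50 and IC90 are averages ± standard error from 2 independent assays. Fold change versus wild type given in parentheses.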

Hepatitis C virus [6] = assay: Ratio of EC50 for Hepatitis C virus genotype 1b NS3/4A protease A156S mutant to EC50 Hepatitis C virus genotype 1b wild type NS3/4A protease; parameters: species or system Hepatitis C virus subtype 1b; in short: as §2
Hepatitis C virus [7] = assay: Inhibition of Hepatitis C virus genotype 1b NS3/4A protease A156S mutant; parameters: species or system Hepatitis C virus subtype 1b; in short: as §3
Hepatitis C virus [8] = assay: Ratio of EC90 for Hepatitis C virus genotype 1b NS3/4A protease V36M mutant to EC90 Hepatitis C virus genotype 1b wild type NS3/4A protease; parameters: species or system Hepatitis C virus subtype 1b; in short: as §2
Hepatitis C virus [9] = assay: Ratio of EC50 for Hepatitis C virus genotype 1b NS3/4A protease V36M mutant to EC50 Hepatitis C virus genotype 1b wild type NS3/4A protease; parameters: species or system Hepatitis C virus subtype 1b; in short: as §2
Hepatitis C virus [10] = assay: Inhibition of Hepatitis C virus genotype 1b NS3/4A protease V36M mutant; parameters: species or system Hepatitis C virus subtype 1b; in short: as §3
Hepatitis C virus [11] = assay: Ratio of EC90 for Hepatitis C virus genotype 1b NS3/4A protease D168V mutant to EC90 Hepatitis C virus genotype 1b wild type NS3/4A protease; parameters: species or system Hepatitis C virus subtype 1b; in short: as §2
Hepatitis C virus [12] = assay: Ratio of EC50 for Hepatitis C virus genotype 1b NS3/4A protease D168V mutant to EC50 Hepatitis C virus genotype 1b wild type NS3/4A protease; parameters: species or system Hepatitis C virus subtype 1b; in short: as §2
Hepatitis C virus [13] = assay: Inhibition of Hepatitis C virus genotype 1b NS3/4A protease D168V mutant; parameters: species or system Hepatitis C virus subtype 1b; in short: as §3
Hepatitis C virus [14] = assay: Ratio of EC90 for Hepatitis C virus genotype 1b NS3/4A protease R155K mutant to EC90 Hepatitis C virus genotype 1b wild type NS3/4A protease; parameters: species or system Hepatitis C virus subtype 1b; in short: as §2
Hepatitis C virus [15] = assay: Inhibition of Hepatitis C virus genotype 1b NS3/4A protease D168A mutant; parameters: species or system Hepatitis C virus subtype 1b; in short: as §3
Hepatitis C virus [16] = assay: Ratio of EC50 for Hepatitis C virus genotype 1b NS3/4A protease R155K mutant to EC50 Hepatitis C virus genotype 1b wild type NS3/4A protease; parameters: species or system Hepatitis C virus subtype 1b; in short: as §2
Hepatitis C virus [17] = assay: Inhibition of Hepatitis C virus genotype 1b NS3/4A protease R155K mutant; parameters: species or system Hepatitis C virus subtype 1b; in short: as §3
Hepatitis C virus [18] = assay: Ratio of EC90 for Hepatitis C virus genotype 1b NS3/4A protease A156T mutant to EC90 Hepatitis C virus genotype 1b wild type NS3/4A protease; parameters: species or system Hepatitis C virus subtype 1b; in short: as §2
Hepatitis C virus [19] = assay: Inhibition of Hepatitis C virus genotype 1b NS3/4A protease A156T mutant; parameters: species or system Hepatitis C virus subtype 1b; in short: as §3
Hepatitis C virus [20] = assay: Inhibition of Hepatitis C virus genotype 1b wild type NS3/4A protease; parameters: species or system Hepatitis C virus subtype 1b; in short: as §3
Huh-7 = assay: Cytotoxicity against human HuH7 cells; assay type: cell-based
In short: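 Huh7 cytotoxicity measured together with the replicon antiviral assay, by extraction and amplification of ribosomal RNA. Each concentration run in triplicate and reported as mean.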

Vero = assay: Cytotoxicity against african green monkey Vero cells; assay type: cell-based; conditions: chlorocebus sabaeus
In short: (§4)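 Cytotoxicity was profiled in three cell types: primary human peripheral blood mononuclear (PBM) cells, CEM (a human T-cell-derived line) and Vero (African green monkey kidney epithelial cells).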

CCRF-CEM = assay: Cytotoxicity against human CEM cells; assay type: cell-based; in short: as §4
PBMC = assay: Cytotoxicity against human PBMC; assay type: cell-based; in short: as §4
Hepatitis C virus [21] = assay: Antiviral activity against Hepatitis C virus infected in human HuH7 cells assessed as viral RNA replication; assay type: functional, organism-based, Hepacivirus hominis; conditions: Huh-7
In short: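 Subgenomic HCV replicon in Huh7 cells; inhibition of HCV RNA replication measured by extraction and amplification of HCV RNA. Each concentration run in triplicate and reported as mean; EC50 derived.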

Plasminogen, sequence (P00747 97-580 limits assumed): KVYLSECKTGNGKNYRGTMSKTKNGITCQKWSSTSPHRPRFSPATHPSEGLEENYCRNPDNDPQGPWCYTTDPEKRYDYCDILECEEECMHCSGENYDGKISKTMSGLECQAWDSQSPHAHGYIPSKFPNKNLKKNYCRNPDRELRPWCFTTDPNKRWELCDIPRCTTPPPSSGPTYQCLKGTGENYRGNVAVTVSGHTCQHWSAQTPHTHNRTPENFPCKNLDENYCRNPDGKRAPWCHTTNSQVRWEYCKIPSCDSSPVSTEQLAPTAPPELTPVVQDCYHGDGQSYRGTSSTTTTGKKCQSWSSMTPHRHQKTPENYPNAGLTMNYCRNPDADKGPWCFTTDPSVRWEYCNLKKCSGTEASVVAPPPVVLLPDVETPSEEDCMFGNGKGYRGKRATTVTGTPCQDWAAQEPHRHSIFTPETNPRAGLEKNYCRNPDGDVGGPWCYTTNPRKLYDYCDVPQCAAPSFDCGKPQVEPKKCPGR
Plasminogen, sequence (P00747 581-810 limits assumed): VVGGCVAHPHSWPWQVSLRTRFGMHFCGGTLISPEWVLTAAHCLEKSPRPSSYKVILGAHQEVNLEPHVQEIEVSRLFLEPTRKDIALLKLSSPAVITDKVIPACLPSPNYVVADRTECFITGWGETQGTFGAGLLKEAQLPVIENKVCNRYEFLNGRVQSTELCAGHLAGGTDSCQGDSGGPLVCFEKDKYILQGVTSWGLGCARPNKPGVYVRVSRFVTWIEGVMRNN

Work on CCCC(NC(=O)C1N(C(=O)[C@@H](NC(=O)[C@@H](NC(=O)c2cnccn2)C2CCCCC2)C(C)(C)C)CC12CCCCC2)C(=O)C(=O)NC1CC1 (stereo not given in full) yielded a pIC50 (Prothrombin) of over 6.00, an IC90 (Prothrombin) of under 1.7 µM and a pIC50 (Cathepsin S) of under 4.00. The IC90 (Cathepsin S) was over 100 µM, the pIC50 (Plasminogen) was under 4.00 and the IC90 (Plasminogen) was over 100 µM. It also gave an IC90 [1] of 85 µM, a pIC50 (Neutrophil elastase) of 5.11 and a Ratio (Hepatitis C virus [2]) of 0.8. The “Ratio EC50” value (Hepatitis C virus [3]) was 0.9, the Ratio (Hepatitis C virus [4]) was 0.9 and the pEC50 (Hepatitis C virus [5]) was under 6.00. The EC90 (Hepatitis C virus [5]) was 8.7 µM, the “Ratio EC50” value (Hepatitis C virus [6]) was 55 and the pEC50 (Hepatitis C virus [7]) was 4.37. For the same molecule, the EC90 (Hepatitis C virus [7]) was over 100 µM, the Ratio (Hepatitis C virus [8]) was 7.6 and the “Ratio EC50” value (Hepatitis C virus [9]) was 8.8. It also gave a pEC50 (Hepatitis C virus [10]) of 5.16, an EC90 (Hepatitis C virus [10]) of 75 µM and a Ratio (Hepatitis C virus [11]) of 0.3. The “Ratio EC50” value (Hepatitis C virus [12]) was 0.5, the pEC50 (Hepatitis C virus [13]) was 6.40 and the EC90 (Hepatitis C virus [13]) was 3.3 µM. The Ratio (Hepatitis C virus [14]) was 6.6, the pEC50 (Hepatitis C virus [15]) was 6.14 and the EC90 (Hepatitis C virus [15]) was 8.2 µM. The “Ratio EC50” value (Hepatitis C virus [16]) was 7.1, the pEC50 (Hepatitis C virus [17]) was 5.26 and the EC90 (Hepatitis C virus [17]) was 64 µM. For the same molecule, the Ratio (Hepatitis C virus [18]) was over 10, the pEC50 (Hepatitis C virus [19]) was under 4.00 and the EC90 (Hepatitis C virus [19]) was over 100 µM. For the same molecule, the pEC50 (Hepatitis C virus [20]) was 6.11, the EC90 (Hepatitis C virus [20]) was 9.81 µM and the CC50 (Huh-7) was over 10 µM. It also gave a CC50 (Vero) of 27 µM, a CC50 (CCRF-CEM) of 16 µM and a CC50 (PBMC) of 32 µM. For the same molecule, the pEC50 (Hepatitis C virus [21]) was 5.64 and the EC90 (Hepatitis C virus [21]) was 6.4 µM.
CCCC(NC(=O)C1N(C(=O)[C@@H](NC(=O)NC2CCCCC2)C(C)(C)C)CC12Cc1ccccc1C2)C(=O)C(=O)NC1CC1 (stereo not given in full) was tested, and the CC50 (Huh-7) was 8.2 µM, the CC50 (Vero) was 44 µM and the CC50 (PBMC) was 30 µM. The pEC50 (Hepatitis C virus [21]) was 5.05 and the EC90 (Hepatitis C virus [21]) was 30 µM.
Work on CCCC(NC(=O)C1N(C(=O)[C@@H](NC(=O)[C@@H](NC(=O)c2cnccn2)C2CCCCC2)C(C)(C)C)CC12CCCCC2)C(=O)C(=O)NCCF (stereo not given in full) yielded a CC50 (Huh-7) of over 10 µM, a CC50 (Vero) of 21 µM and a CC50 (CCRF-CEM) of 5.4 µM. It also gave a CC50 (PBMC) of 32 µM, a pEC50 (Hepatitis C virus [21]) of 5.27 and an EC90 (Hepatitis C virus [21]) of 9.7 µM.
With CC(C)(C)[C@H](NC(=O)[C@@H](NC(=O)c1cnccn1)C1CCCCC1)C(=O)N1CC2(Cc3ccccc3C2)C1C(=O)NC(CC1CC1)C(=O)C(=O)NC1CC1 (stereo not given in full) the CC50 (Vero) was over 100 µM, the CC50 (CCRF-CEM) was 14 µM and the CC50 (PBMC) was 12 µM. It also gave a pEC50 (Hepatitis C virus [21]) of 6.10 and an EC90 (Hepatitis C virus [21]) of 1.5 µM.
CCCC(NC(=O)C1N(C(=O)[C@@H](NC(=O)NC2CCCC2)C(C)(C)C)CC12Cc1ccccc1C2)C(=O)C(=O)NC1CC1 (stereo not given in full) gave a CC50 (Huh-7) of over 10 µM, a CC50 (Vero) of 95 µM and a CC50 (PBMC) of over 100 µM. It also gave a pEC50 (Hepatitis C virus [21]) of under 5.00 and an EC90 (Hepatitis C virus [21]) of over 10 µM.
In the case of CCCC(NC(=O)C1N(C(=O)[C@@H](NC(=O)NC(C)(C)C)C(C)(C)C)CC12Cc1ccccc1C2)C(=O)C(=O)NC1CC1 (stereo not given in full), the CC50 (Huh-7) was 27 µM, the CC50 (Vero) was over 100 µM and the CC50 (PBMC) was over 100 µM. It also gave a pEC50 (Hepatitis C virus [21]) of 4.89 and an EC90 (Hepatitis C virus [21]) of 31 µM.
For CC(C)(C)[C@H](NC(=O)[C@@H](NC(=O)c1cnccn1)C1CCCCC1)C(=O)N1CC2(Cc3ccccc3C2)C1C(=O)NC(CC1CCC1)C(=O)C(=O)NC1CC1 (stereo not given in full), the CC50 (Vero) was over 100 µM, the CC50 (CCRF-CEM) was 43 µM and the CC50 (PBMC) was 29 µM. It also gave a pEC50 (Hepatitis C virus [21]) of 6.15 and an EC90 (Hepatitis C virus [21]) of 1 µM.
In the case of CC(C)(C)NC(=O)N[C@H](C(=O)N1C[C@H]2[C@@H]([C@H]1C(=O)NC(CC1CCC1)C(=O)C(N)=O)C2(C)C)C(C)(C)C (stereo not given in full) [BOCEPREVIR], the pIC50 (Prothrombin) was over 6.00, the IC90 (Prothrombin) was under 1.4 µM and the pIC50 (Cathepsin S) was under 4.00. The IC90 (Cathepsin S) was over 100 µM, the pIC50 (Plasminogen) was under 4.00 and the IC90 (Plasminogen) was over 100 µM. The IC90 [1] was over 100 µM, the pIC50 (Neutrophil elastase) was at most 4.00 and the EC90 (Hepatitis C virus [5]) was 7.7 µM. The EC90 (Hepatitis C virus [7]) was at least 100 µM, the EC90 (Hepatitis C virus [10]) was 5.6 µM and the EC90 (Hepatitis C virus [13]) was 0.9 µM. The EC90 (Hepatitis C virus [15]) was 4.7 µM, the EC90 (Hepatitis C virus [17]) was 4.8 µM and the EC90 (Hepatitis C virus [19]) was over 100 µM. For the same molecule, the EC90 (Hepatitis C virus [20]) was 1 µM, the CC50 (Huh-7) was over 10 µM and the CC50 (Vero) was over 100 µM. The CC50 (CCRF-CEM) was over 100 µM, the CC50 (PBMC) was over 100 µM and the pEC50 (Hepatitis C virus [21]) was 8.00. It also gave an EC90 (Hepatitis C virus [21]) of 0.03 µM.
For CCCC(NC(=O)C1CCN1C(=O)[C@@H](NC(=O)[C@@H](NC(=O)c1cnccn1)C1CCCCC1)C(C)(C)C)C(=O)C(=O)NCCF (stereo not given in full), the CC50 (Huh-7) was over 10 µM, the CC50 (Vero) was over 100 µM and the CC50 (CCRF-CEM) was 52 µM. The CC50 (PBMC) was 80 µM, the pEC50 (Hepatitis C virus [21]) was under 5.00 and the EC90 (Hepatitis C virus [21]) was over 10 µM.

Reference: ChEMBL document CHEMBL2440035, “Azetidines and spiro azetidines as novel P2 units in hepatitis C virus NS3 protease inhibitors” (Bioorg Med Chem Lett, 2013)
